Laboratory results: ChEMBL document CHEMBL1137218, “Long hydrocarbon chain ether diols and ether diacids that favorably alter lipid disorders in vivo” (J Med Chem, 2004)

Experiments:
Rattus norvegicus [1] = assay: Blood glucose levels in female obese rats two weeks post treatment at 3 mg/kg oral dose; pretreatment value = 117 mg/dL; format: functional
Rattus norvegicus [2] = assay: Serum Triglyceride levels in female obese rats one week post treatment at 100 mg/kg oral dose; pretreatment value = 746 mg/dL; format: functional
Rattus norvegicus [3] = assay: Blood glucose levels in female obese rats one week post treatment at 10 mg/kg oral dose; pretreatment value = 112 mg/dL; format: functional
Rattus norvegicus [4] = assay: Serum HDL cholesterol levels in female obese rats two weeks post treatment at 3 mg/kg oral dose; pretreatment value = 59 mg/dL; format: functional
Rattus norvegicus [5] = assay: Serum Triglyceride levels in female obese rats two weeks post treatment at 30 mg/kg oral dose; pretreatment value = 1240 mg/dL; format: functional
Rattus norvegicus [6] = assay: Serum HDL cholesterol levels in female obese rats one week post treatment at 100 mg/kg oral dose; pretreatment value = 59 mg/dL; format: functional
Rattus norvegicus [7] = assay: Serum HDL cholesterol levels in female obese rats two weeks post treatment at 10 mg/kg oral dose; pretreatment value = 56 mg/dL; format: functional
Rattus norvegicus [8] = assay: Serum HDL cholesterol levels in female obese rats two weeks post treatment at 30 mg/kg oral dose; pretreatment value = 42 mg/dL; format: functional
Rattus norvegicus [9] = assay: Blood glucose levels in female obese rats two weeks post treatment at 30 mg/kg oral dose; pretreatment value = 109 mg/dL; format: functional
Rattus norvegicus [10] = assay: Serum NEFA levels in female obese rats one week post treatment at 3 mg/kg oral dose; pretreatment value = 1.2 mg/dL; format: functional
Rattus norvegicus [11] = assay: Serum NEFA levels in female obese rats one week post treatment at 10 mg/kg oral dose; pretreatment value = 1.2 mg/dL; format: functional
Rattus norvegicus [12] = assay: Serum NEFA levels in female obese rats two weeks post treatment at 3 mg/kg oral dose; pretreatment value = 1.2 mg/dL; format: functional
Rattus norvegicus [13] = assay: Serum NEFA levels in female obese rats one week post treatment at 100 mg/kg oral dose; pretreatment value = 1.1 mg/dL; format: functional
Rattus norvegicus [14] = assay: Insulin levels in female obese rats one week post treatment at 30 mg/kg oral dose; pretreatment value = 9.3 ng/mL; format: functional
Rattus norvegicus [15] = assay: Insulin levels in female obese rats two weeks post treatment at 3 mg/kg oral dose; pretreatment value = 12.9 ng/mL; format: functional
Rattus norvegicus [16] = assay: Serum NEFA levels in female obese rats two weeks post treatment at 10 mg/kg oral dose; pretreatment value = 1.2 mg/dL; format: functional
Rattus norvegicus [17] = assay: Serum NEFA levels in female obese rats two weeks post treatment at 30 mg/kg oral dose; pretreatment value = 1.3 mg/dL; format: functional
Rattus norvegicus [18] = assay: Insulin levels in female obese rats one week post treatment at 100 mg/kg oral dose; pretreatment value = 12.7 ng/mL; format: functional
Rattus norvegicus [19] = assay: Serum Non-HDL cholesterol levels in female obese rats one week post treatment at 3 mg/kg oral dose; pretreatment value = 21 mg/dL; format: functional
Method in brief: (§1)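 Female obese Zucker fatty rats (10–12 weeks, 400–500 g), once-daily oral gavage in 20% EtOH/80% PEG-200 (v/v) for up to 14 days. Serum drawn after a 6 h fast, pre-dose and at days 7 and 14. Non-HDL cholesterol is serum total cholesterol times the percent area of the non-HDL peaks in a Superose 6HR gel-filtration profile with on-line cholesterol detection. n = 4 per dose.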

Rattus norvegicus [20] = assay: Serum Non-HDL cholesterol levels in female obese rats two weeks post treatment at 3 mg/kg oral dose; pretreatment value = 21 mg/dL; format: functional; method in brief: as §1
Rattus norvegicus [21] = assay: Blood glucose levels in female obese rats two weeks post treatment at 3 mg/kg oral dose; pretreatment value = 115 mg/dL; format: functional
Rattus norvegicus [22] = assay: Serum Triglyceride levels in female obese rats one week post treatment at 10 mg/kg oral dose; pretreatment value = 1185 mg/dL; format: functional
Rattus norvegicus [23] = assay: Serum Triglyceride levels in female obese rats one week post treatment at 30 mg/kg oral dose; pretreatment value = 1004 mg/dL; format: functional
Rattus norvegicus [24] = assay: Serum NEFA levels in female obese rats two weeks post treatment at 100 mg/kg oral dose; pretreatment value = 1.2 mg/dL; format: functional
Rattus norvegicus [25] = assay: Blood glucose levels in female obese rats one week post treatment at 30 mg/kg oral dose; pretreatment value = 106 mg/dL; format: functional
Rattus norvegicus [26] = assay: Serum HDL cholesterol levels in female obese rats one week post treatment at 3 mg/kg oral dose; pretreatment value = 57 mg/dL; format: functional
Rattus norvegicus [27] = assay: Serum HDL cholesterol levels in female obese rats one week post treatment at 30 mg/kg oral dose; pretreatment value = 49 mg/dL; format: functional
Rattus norvegicus [28] = assay: Serum HDL cholesterol levels in female obese rats two weeks post treatment at 3 mg/kg oral dose; pretreatment value = 57 mg/dL; format: functional
Rattus norvegicus [29] = assay: Serum Triglyceride levels in female obese rats one week post treatment at 100 mg/kg oral dose; pretreatment value = 1068 mg/dL; format: functional
Rattus norvegicus [30] = assay: Serum HDL cholesterol levels in female obese rats one week post treatment at 100 mg/kg oral dose; pretreatment value = 58 mg/dL; format: functional
Rattus norvegicus [31] = assay: Serum HDL cholesterol levels in female obese rats two weeks post treatment at 30 mg/kg oral dose; pretreatment value = 49 mg/dL; format: functional
Rattus norvegicus [32] = assay: Serum Triglyceride levels in female obese rats two weeks post treatment at 100 mg/kg oral dose; pretreatment value = 1068 mg/dL; format: functional
Rattus norvegicus [33] = assay: Blood glucose levels in female obese rats two weeks post treatment at 30 mg/kg oral dose; pretreatment value = 106 mg/dL; format: functional
Rattus norvegicus [34] = assay: Serum HDL cholesterol levels in female obese rats two weeks post treatment at 100 mg/kg oral dose; pretreatment value = 58 mg/dL; format: functional
Rattus norvegicus [35] = assay: Serum NEFA levels in female obese rats one week post treatment at 100 mg/kg oral dose; pretreatment value = 1.2 mg/dL; format: functional
Rattus norvegicus [36] = assay: Insulin levels in female obese rats one week post treatment at 3 mg/kg oral dose; pretreatment value = 13.3 ng/mL; format: functional
Rattus norvegicus [37] = assay: Insulin levels in female obese rats one week post treatment at 10 mg/kg oral dose; pretreatment value = 8.8 […]; format: functional
Rattus norvegicus [38] = assay: Insulin levels in female obese rats one week post treatment at 100 mg/kg oral dose; pretreatment value = 8.6 ng/mL; format: functional
Rattus norvegicus [39] = assay: Serum NEFA levels in female obese rats two weeks post treatment at 10 mg/kg oral dose; pretreatment value = 1.4 mg/dL; format: functional
Rattus norvegicus [40] = assay: Serum NEFA levels in female obese rats two weeks post treatment at 30 mg/kg oral dose; pretreatment value = 1.2 mg/dL; format: functional
Rattus norvegicus [41] = assay: Serum Non-HDL cholesterol levels in female obese rats one week post treatment at 3 mg/kg oral dose; pretreatment value = 29 mg/dL; format: functional; method in brief: as §1
Rattus norvegicus [42] = assay: Blood glucose levels in female obese rats one week post treatment at 10 mg/kg oral dose; pretreatment value = 110 mg/dL; format: functional
Rattus norvegicus [43] = assay: Serum Non-HDL cholesterol levels in female obese rats two weeks post treatment at 3 mg/kg oral dose; pretreatment value = 29 mg/dL
Rattus norvegicus [44] = assay: Serum Non-HDL cholesterol levels in female obese rats one week post treatment at 10 mg/kg oral dose; pretreatment value = 33 mg/dL

## CC(C)(CO)CCCCOCCCCC(C)(C)CO
Rattus norvegicus [1]
  Activity: 119 mg/dL
Rattus norvegicus [2]
  Activity: 174 mg/dL
Rattus norvegicus [3]
  Activity: 110 mg/dL
Rattus norvegicus [4]
  Activity: 79 mg/dL
Rattus norvegicus [5]
  Activity: 324 mg/dL
Rattus norvegicus [6]
  Activity: 192 mg/dL
Rattus norvegicus [7]
  Activity: 134 mg/dL
Rattus norvegicus [8]
  Activity: 222 mg/dL
Rattus norvegicus [9]
  Activity: 123 mg/dL
Rattus norvegicus [10]
  Activity: 1.7 mg/dL
Rattus norvegicus [11]
  Activity: 1.2 mg/dL
Rattus norvegicus [12]
  Activity: 1.5 mg/dL
Rattus norvegicus [13]
  Activity: 0.76 mg/dL
Rattus norvegicus [14]
  Activity: 14.2 ng/mL
Rattus norvegicus [15]
  Activity: 9.9 ng/mL
Rattus norvegicus [16]
  Activity: 1.1 mg/dL
Rattus norvegicus [17]
  Activity: 0.75 mg/dL
Rattus norvegicus [18]
  Activity: 14.5 ng/mL
Rattus norvegicus [19]
  Activity: 26 mg/dL
Rattus norvegicus [20]
  Activity: 29 mg/dL

## CC(C)(CO)CCCCCOCCCCCC(C)(C)CO
Rattus norvegicus [21]
  Activity: 114 mg/dL
Rattus norvegicus [22]
  Activity: 1159 mg/dL
Rattus norvegicus [23]
  Activity: 191 mg/dL
Rattus norvegicus [24]
  Activity: 0.7 mg/dL
Rattus norvegicus [25]
  Activity: 113 mg/dL
Rattus norvegicus [26]
  Activity: 55 mg/dL
Rattus norvegicus [27]
  Activity: 128 mg/dL
Rattus norvegicus [28]
  Activity: 56 mg/dL
Rattus norvegicus [29]
  Activity: 83 mg/dL
Rattus norvegicus [30]
  Activity: 115 mg/dL
Rattus norvegicus [31]
  Activity: 138 mg/dL
Rattus norvegicus [32]
  Activity: 167 mg/dL
Rattus norvegicus [33]
  Activity: 141 mg/dL
Rattus norvegicus [34]
  Activity: 134 mg/dL
Rattus norvegicus [35]
  Activity: 1.2 mg/dL
Rattus norvegicus [36]
  Activity: 12.2 ng/mL
Rattus norvegicus [37]
  Activity: 14.8 ng/mL
Rattus norvegicus [38]
  Activity: 3.5 ng/mL
Rattus norvegicus [39]
  Activity: 1.5 mg/dL
Rattus norvegicus [40]
  Activity: 0.82 mg/dL
Rattus norvegicus [41]
  Activity: 26 mg/dL
Rattus norvegicus [42]
  Activity: 100 mg/dL
Rattus norvegicus [43]
  Activity: 29 mg/dL
Rattus norvegicus [44]
  Activity: 40 mg/dL
